ChEMBL document CHEMBL1134286, “Novel erythromycin derivatives with aryl groups tethered to the C-6 position are potent protein synthesis inhibitors and active against multidrug-resistant respiratory pathogens” (J Med Chem, 2001)
In brackets after ≈: the same amount, converted by molar mass.

How the values were obtained:
Staphylococcus aureus [1] = experiment: Minimum inhibitory concentration against Staphylococcus aureus A 5177 MLSB-i; type: functional
Outline: (§1)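 MICs were determined by agar dilution following National Committee for Clinical Laboratory Standards recommendations. Values are in µg/mL.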

Staphylococcus aureus [2] = experiment: Minimum inhibitory concentration against Staphylococcus aureus A 5278 MLSB-c; type: functional; outline: as §1
[3] = Minimum inhibitory concentration against Streptococcus pyogenes PIU2548 efflux; type: functional; outline: as §1
Streptococcus pneumoniae [4] = experiment: Minimum inhibitory concentration against Streptococcus pneumoniae 5649 efflux; type: functional; outline: as §1
[5] = Minimum inhibitory concentration against Streptococcus pneumoniae 5737 MLSB; type: functional; outline: as §1
Streptococcus pneumoniae [6] = experiment: Minimum inhibitory concentration against Streptococcus pneumoniae ATCC 6303 Ery-S; type: functional; outline: as §1
[7] = Minimum inhibitory concentration against Streptococcus pyogenes 930MLSB; type: functional; outline: as §1
Staphylococcus aureus [8] = experiment: Minimum inhibitory concentration against Staphylococcus aureus ATCC 6538PEry-S; type: functional; conditions: ATCC 6538P; outline: as §1
[9] = Minimum inhibitory concentration against Streptococcus pyogenes EES 61 Ery-S; type: functional; outline: as §1
[10] = Minimum inhibitory concentration against Haemophilus influenzae DILL Amp-R; type: functional; outline: as §1
Mus musculus [11] = species on record: Mus musculus; experiment: Mouse protection tests for effective dose against Staphylococcus aureus 10649 ((erythromycin susceptible strain)) infected mice; type: functional
Mus musculus [12] = species on record: Mus musculus; experiment: Mouse protection tests for effective dose against Streptococcus pneumoniae 6303 ((erythromycin susceptible strain)) infected mice; type: functional
Staphylococcus aureus [13] = experiment: Minimum inhibitory concentration against Staphylococcus aureus 10649 (erythromycin susceptible strain); type: functional; outline: as §1
Streptococcus pneumoniae [14] = experiment: Minimum inhibitory concentration against Streptococcus pneumoniae 6303 (erythromycin susceptible strain); type: functional; outline: as §1
Streptococcus pneumoniae [15] = experiment: Cell free inhibiting activity against erythromycin-susceptible strain Streptococcus pneumoniae 5635 (Wild type ribosomes for transcription/translation assay); type: functional
Outline: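 Cell-free coupled transcription/translation assay using bacterial ribosome S-30 extracts. Wild-type ribosomes were isolated from the erythromycin-susceptible strain S. pneumoniae 5635. Inhibition is reported as IC50 (µM).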

Streptococcus pneumoniae [16] = experiment: Cell free inhibiting activity against MLSB-resistant strain Streptococcus pneumoniae 1813 (methylated ribosomes for transcription/translation assay)

SMILES	MIC (Staphylococcus aureus [1])	MIC (Staphylococcus aureus [2])	MIC [3]	MIC (Streptococcus pneumoniae [4])	MIC [5]	MIC (Streptococcus pneumoniae [6])	MIC [7]	MIC (Staphylococcus aureus [8])	MIC [9]	MIC [10]	MIC (Staphylococcus aureus [13])	MIC (Streptococcus pneumoniae [14])	IC50 (Streptococcus pneumoniae [15])	IC50 (Streptococcus pneumoniae [16])	ED50 (Mus musculus [11])	ED50 (Mus musculus [12])
C=CCO[C@]1(C)C[C@@H](C)C(=O)[C@H](C)[C@H]2NC(=O)O[C@]2(C)[C@@H](CC)OC(=O)[C@H](C)[C@@H](O[C@H]2C[C@@](C)(OC)[C@@H](O)[C@H](C)O2)[C@H](C)[C@H]1O[C@@H]1O[C@H](C)C[C@H](N(C)C)[C@H]1O	0.78 µg/mL (≈ 0.976 µM)	> 100 µg/mL	8 µg/mL (≈ 10 µM)	2 µg/mL (≈ 2.5 µM)	> 128 µg/mL	0.03 µg/mL (≈ 0.0375 µM)	> 128 µg/mL	0.2 µg/mL (≈ 0.25 µM)	0.03 µg/mL (≈ 0.0375 µM)	2 µg/mL (≈ 2.5 µM)	–	–	–	–	–	–
C=CCO[C@]1(C)C[C@@H](C)C(=O)[C@H](C)[C@H]2NC(=O)O[C@]2(C)[C@@H](CC)OC(=O)[C@H](C)C(=O)[C@H](C)[C@H]1O[C@@H]1O[C@H](C)C[C@H](N(C)C)[C@H]1O	1.56 µg/mL (≈ 2.44 µM)	> 100 µg/mL	1 µg/mL (≈ 1.57 µM)	0.25 µg/mL (≈ 0.391 µM)	> 64 µg/mL	0.5 µg/mL (≈ 0.783 µM)	> 64 µg/mL	0.78 µg/mL (≈ 1.22 µM)	0.25 µg/mL (≈ 0.391 µM)	64 µg/mL (≈ 100 µM)	–	–	350 nM	> 500000 nM	–	–
CC[C@H]1OC(=O)[C@H](C)[C@@H](O[C@H]2C[C@@](C)(OC)[C@@H](O)[C@H](C)O2)[C@H](C)[C@@H](O[C@@H]2O[C@H](C)C[C@H](N(C)C)[C@H]2O)[C@](C)(OC/C=C/c2cnc3ccccc3c2)C[C@@H](C)C(=O)[C@H](C)[C@H]2NC(=O)O[C@@]21C	3.1 µg/mL (≈ 3.35 µM)	> 100 µg/mL	1 µg/mL (≈ 1.08 µM)	1 µg/mL (≈ 1.08 µM)	8 µg/mL (≈ 8.64 µM)	0.03 µg/mL (≈ 0.0324 µM)	8 µg/mL (≈ 8.64 µM)	0.2 µg/mL (≈ 0.216 µM)	0.03 µg/mL (≈ 0.0324 µM)	2 µg/mL (≈ 2.16 µM)	–	–	–	–	–	–
CC[C@H]1OC(=O)[C@H](C)C(=O)[C@H](C)[C@@H](O[C@@H]2O[C@H](C)C[C@H](N(C)C)[C@H]2O)[C@](C)(OC/C=C/c2ccc3ncncc3c2)C[C@@H](C)C(=O)[C@H](C)[C@H]2NC(=O)O[C@@]21C	0.2 µg/mL (≈ 0.261 µM)	> 100 µg/mL	0.5 µg/mL (≈ 0.652 µM)	0.25 µg/mL (≈ 0.326 µM)	0.5 µg/mL (≈ 0.652 µM)	0.03 µg/mL (≈ 0.0391 µM)	2 µg/mL (≈ 2.61 µM)	0.2 µg/mL (≈ 0.261 µM)	0.03 µg/mL (≈ 0.0391 µM)	4 µg/mL (≈ 5.22 µM)	0.2 µg/mL (≈ 0.261 µM)	0.03 µg/mL (≈ 0.0391 µM)	–	–	9.2 mg/kg	40.3 mg/kg
CC[C@H]1OC(=O)[C@H](C)C(=O)[C@H](C)[C@@H](O[C@@H]2O[C@H](C)C[C@H](N(C)C)[C@H]2O)[C@](C)(OC/C=C/c2cccc3ncccc23)C[C@@H](C)C(=O)[C@H](C)[C@H]2NC(=O)O[C@@]21C	0.1 µg/mL (≈ 0.131 µM)	> 100 µg/mL	0.25 µg/mL (≈ 0.326 µM)	0.25 µg/mL (≈ 0.326 µM)	2 µg/mL (≈ 2.61 µM)	0.03 µg/mL (≈ 0.0392 µM)	> 128 µg/mL	0.1 µg/mL (≈ 0.131 µM)	0.03 µg/mL (≈ 0.0392 µM)	8 µg/mL (≈ 10.4 µM)	–	–	–	–	–	–

Second part, led by results:

MIC (Staphylococcus aureus [1])	MIC (Staphylococcus aureus [2])	MIC [3]	MIC (Streptococcus pneumoniae [4])	MIC [5]	MIC (Streptococcus pneumoniae [6])	MIC [7]	MIC (Staphylococcus aureus [8])	MIC [9]	MIC [10]	MIC (Staphylococcus aureus [13])	MIC (Streptococcus pneumoniae [14])	IC50 (Streptococcus pneumoniae [15])	IC50 (Streptococcus pneumoniae [16])	SMILES	ED50 (Mus musculus [11])	ED50 (Mus musculus [12])
0.05 µg/mL (≈ 0.0632 µM)	> 100 µg/mL	2 µg/mL (≈ 2.53 µM)	1 µg/mL (≈ 1.26 µM)	128 µg/mL (≈ 162 µM)	0.06 µg/mL (≈ 0.0759 µM)	16 µg/mL (≈ 20.2 µM)	0.05 µg/mL (≈ 0.0632 µM)	0.06 µg/mL (≈ 0.0759 µM)	4 µg/mL (≈ 5.06 µM)	0.05 µg/mL (≈ 0.0632 µM)	0.06 µg/mL (≈ 0.0759 µM)	–	–	CC[C@H]1OC(=O)[C@H](C)C(=O)[C@H](C)[C@@H](O[C@@H]2O[C@H](C)C[C@H](N(C)C)[C@H]2O)[C@](C)(OC/C=C/c2cnc3ccccc3c2)C[C@@H](C)C2=NCCN3C(=O)O[C@@]1(C)[C@H]3[C@H]2C	60.4 mg/kg	23.5 mg/kg
0.1 µg/mL (≈ 0.13 µM)	> 100 µg/mL	0.25 µg/mL (≈ 0.326 µM)	0.25 µg/mL (≈ 0.326 µM)	8 µg/mL (≈ 10.4 µM)	0.015 µg/mL (≈ 0.0195 µM)	4 µg/mL (≈ 5.21 µM)	0.1 µg/mL (≈ 0.13 µM)	0.004 µg/mL (≈ 0.00521 µM)	2 µg/mL (≈ 2.6 µM)	0.1 µg/mL (≈ 0.13 µM)	0.015 µg/mL (≈ 0.0195 µM)	–	–	CC[C@H]1OC(=O)[C@H](C)C(=O)[C@H](C)[C@@H](O[C@@H]2O[C@H](C)C[C@H](N(C)C)[C@H]2O)[C@](C)(OCCCc2cnc3ccccc3c2)C[C@@H](C)C(=O)[C@H](C)[C@H]2NC(=O)O[C@@]21C	27.1 mg/kg	33 mg/kg
0.05 µg/mL (≈ 0.0652 µM)	> 100 µg/mL	0.5 µg/mL (≈ 0.652 µM)	0.5 µg/mL (≈ 0.652 µM)	1 µg/mL (≈ 1.3 µM)	0.015 µg/mL (≈ 0.0196 µM)	4 µg/mL (≈ 5.22 µM)	0.05 µg/mL (≈ 0.0652 µM)	0.03 µg/mL (≈ 0.0391 µM)	2 µg/mL (≈ 2.61 µM)	–	–	–	–	CC[C@H]1OC(=O)[C@H](C)C(=O)[C@H](C)[C@@H](O[C@@H]2O[C@H](C)C[C@H](N(C)C)[C@H]2O)[C@](C)(OC/C=C/c2ccc3nnccc3c2)C[C@@H](C)C(=O)[C@H](C)[C@H]2NC(=O)O[C@@]21C	–	–
